Screening data from PubChem.
ADAM10 inh – inhibitors of human ADAM10 | AID 720582 | O14672 | recombinant ADAM10, EDANS/DABCYL FRET peptide cleavage, 3 h | inhibition, % at 7 µM | 0.62% of 370,000 active;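 active = inhibition above a per-campaign cutoff equal to the mean of compounds falling between control-based bounds plus 3 SD, cut at about 20% in these data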
Target sequence (O14672 214-748 limits assumed): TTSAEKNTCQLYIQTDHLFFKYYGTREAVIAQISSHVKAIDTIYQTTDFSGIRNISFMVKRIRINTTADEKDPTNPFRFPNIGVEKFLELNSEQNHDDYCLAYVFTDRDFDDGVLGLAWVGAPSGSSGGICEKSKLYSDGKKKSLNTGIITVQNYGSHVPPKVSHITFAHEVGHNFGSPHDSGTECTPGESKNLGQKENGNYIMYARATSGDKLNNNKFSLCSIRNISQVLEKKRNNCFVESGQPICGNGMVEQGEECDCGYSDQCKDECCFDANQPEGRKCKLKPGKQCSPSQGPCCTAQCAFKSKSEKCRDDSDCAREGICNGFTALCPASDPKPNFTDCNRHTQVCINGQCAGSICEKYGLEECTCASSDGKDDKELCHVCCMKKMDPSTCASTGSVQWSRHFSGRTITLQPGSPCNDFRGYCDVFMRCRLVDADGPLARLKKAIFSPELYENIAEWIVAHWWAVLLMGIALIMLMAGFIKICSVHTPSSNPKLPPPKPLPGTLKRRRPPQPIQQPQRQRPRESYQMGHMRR
MT1-MMP act inh – MT1-MMP (human) activation inhibition. P50281. 0.061% of 360,000 active. HT1080 RFP-PRO-GFP cells, GFP/RFP ratio fluorescence, overnight; percent of plate control window, DMSO zero. GFP/RFP ratio change, % at 20 µM;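 active = GFP/RFP ratio change of at least 30% with cell ATP level not reduced by more than half and red fluorescence within 50% of control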
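Assay system – RFP-PRO-GFP reporter HT1080 cells · Compound dosing – single dose of 20 µM compound, 1% DMSO final · Incubation – overnight compound exposure at 37 °C · Measure – GFP/RFP fluorescence ratio · Benchmarks – DMSO wells and RFP-L50D-GFP cells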
ADAM17 inh – inhibits human ADAM17. P78536. recombinant ADAM17, EDANS/DABCYL FRET peptide cleavage. inhibition, % at 6.95 µM. 0.83% of 370,000 active;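 active = inhibition above the mean of compounds lying between control limits plus 3 SD, set per campaign, cut at about 8.5% in these data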
DDE Tn6 FP inh – DD(E)-Tn6 binding inhibition, primary FP screen; inhibition, % at 8.3 µM; 0.21% of 370,000 active; AID 720509; Fibrin DD(E) TRITC-Tn6 fluorescence polarization displacement; P02675;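 active = inhibition above a per-campaign cutoff: mean of compounds within control limits plus 3 SD, cut at about 15% in these data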
DDE Tn7 FP inh – DD(E)-Tn7 binding inhibition, primary FP screen. P02675. FP displacement of FITC-Tn7 peptide from fibrin DD(E); 0% = median of compound wells per plate. inhibition, % at 8.3 µM. 0.13% of 370,000 active;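 active = inhibition above the mean of compounds falling within the control limits plus 3 SD of them, cut at about 14% in these data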
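Assay system: Human clot-derived fibrin DD(E) complex | Buffer or medium: Tris/NaCl/CaCl2 buffer, pH 7.8 | Repeats: One replicate per compound | Benchmarks: Aha-Tn7 high control | Measure: % inhibition scaled between sample-field median and high-control FP | Schedule: 10 min plus 3 h, room temperature | Signal: Fluorescence polarization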
ADAM10 counter – counter-screen for ADAM17 exosite inhibitors: inhibitors of human ADAM10; shares compounds with ADAM17 inh; recombinant ADAM10, EDANS/DABCYL FRET peptide cleavage, 3 h; inhibition, % at 6.95 µM; 47% of 2,900 active; AID 743256;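 active = mean inhibition over the triplicate runs exceeds the activity threshold set in the earlier primary screen, cut at about 20% in these data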
ADAM17 confirm – confirmation of inhibitors of human ADAM17 | AID 743257 | inhibition, % at 6.95 µM | recombinant ADAM17, EDANS/DABCYL QFRET peptide cleavage | 65% of 2,900 active | shares compounds with ADAM17 inh;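 active = mean inhibition across replicates above the hit cutoff set in the primary screen, cut at about 8.5% in these data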
Of the large screens only hits and unclear results are named; the others gave an inactive call (follow-up assays come after a bar, where shown). Shown are actives, neighbours in structure and some others; about 1.6% of the full set was active somewhere.

COC(=O)C1=C(C)N(Cc2cccc(C(F)(F)F)c2)C(=NCc2ccc(C(F)(F)F)cc2)NC1c1cccc(C(F)(F)F)c1 (configuration not stated)	none (no result: MT1-MMP act inh)
COc1cccc(C(Nc2ccccn2)c2oc(CO)cc(=O)c2O)c1 (configuration not stated)	ADAM17 inh 13.2 | ADAM10 counter 26.8 | ADAM17 confirm 29.0
COCCCNC(=O)Cn1nc(-c2ccccc2OC)ccc1=O	ADAM17 inh 10 | ADAM10 counter inactive | ADAM17 confirm inactive
CCC(C)Sc1ccc([C@@H]2[C@@H]3C(=O)N(CC)C(=O)[C@@H]3[C@]3(C(=O)OC)CCCCN23)cc1OC (some centres not stated)	ADAM17 inh 9.2 | ADAM10 counter inactive | ADAM17 confirm inactive
CCCC[C@@H]1CNCCN1CCc1cc(C(F)(F)F)cc(C(F)(F)F)c1	ADAM17 inh 9.0 | ADAM10 counter inactive | ADAM17 confirm inactive
CC1(C(=O)NCc2cccc(C(F)(F)F)c2)CCN1Cc1cc2ccccc2o1 (configuration not stated)	none
COc1ccc(C2=NS(=O)(=O)N(C)C(C(=O)Nc3ccc4c(c3)OCO4)=C2)cc1	none
C[C@H](CO)N1C[C@H](C)[C@@H](CN(C)C(=O)Nc2ccc(-c3cccs3)cc2)OCc2cn(nn2)CCCC1=O	none (no result: MT1-MMP act inh)
CCOc1ccccc1NC(=O)C(OC(=O)c1ccc(O)cc1)c1ccccc1 (configuration not stated)	ADAM17 inh 9.6 | ADAM10 counter 33 | ADAM17 confirm 20
COc1ccc(CN2C[C@H](COCc3ccccc3)Oc3cccc(F)c3S2(=O)=O)cc1	none (no result: MT1-MMP act inh)
C[C@@H]1CN([C@@H](C)CO)C(=O)CCCn2cc(nn2)CO[C@H]1CN(C)C(=O)Nc1ccc2c(c1)OCO2	none (no result: MT1-MMP act inh)
COc1cccc(/C(C)=N/NS(=O)(=O)c2ccc(Cl)cc2)c1	none
COc1ccc(C)cc1S(=O)(=O)N(CC(=O)NCc1ccc(Cl)cc1)Cc1ccccc1	ADAM17 inh 9.7 | ADAM10 counter 31.5 | ADAM17 confirm 17.3
Cc1cccc(NS(=O)(=O)c2ccc3c(c2)Cc2cc(S(=O)(=O)Nc4cccc(C)c4C)ccc2-3)c1C	ADAM17 inh 10.6 | ADAM10 counter inactive | ADAM17 confirm 10.3
C=CC[C@@H](CC(=O)N(CCO)Cc1ccccc1)C(=O)N[C@@H](C)COC(=O)[C@@H](CC=C)Cc1ccc(F)cc1	none
COc1cc(NC(=O)COC(=O)Cc2ccc(-c3ccccc3)cc2)cc(OC)c1	ADAM17 inh 11 | ADAM10 counter 23 | ADAM17 confirm 12
COC(=O)c1c(C)n(-c2ccc(OC)cc2)c2ccc(O)cc12	ADAM17 inh 12.2 | ADAM10 counter inactive | ADAM17 confirm 11.5
Nc1ccn(C[C@@H](CO)OCP(=O)(O)O)c(=O)n1	none (no result: MT1-MMP act inh)
CN(C(=O)COC(=O)CCc1c[nH]c2ccccc12)C(c1ccccc1)c1ccccc1	ADAM17 inh 11 | ADAM10 counter 28 | ADAM17 confirm 15
O=C(NCC(c1ccc(F)cc1)N1CCOCC1)c1ccc(Br)o1 (configuration not stated)	ADAM17 inh 11.2 | ADAM10 counter inactive | ADAM17 confirm 11.2
CCOC(=O)c1cc(-c2ccccc2)nn1CC1CC(c2ccc(OC)cc2)=NO1 (configuration not stated)	none
Cc1ccc(S(=O)(=O)N2CCC(C(=O)Nc3ccc(S(=O)(=O)N4CCCC4)cc3)CC2)cc1	ADAM17 inh 13 | ADAM10 counter 21 | ADAM17 confirm 11
COc1cc(C(=O)NCC(C)(C)CNC(=O)c2cc(OC)c(OC)c(OC)c2)cc(OC)c1OC	none
Cc1ccc(OC(=O)c2ccc(S(=O)(=O)N(C)C)cc2)c(-n2nc3ccccc3n2)c1	ADAM17 inh 9.1 | ADAM10 counter 32 | ADAM17 confirm 17
CCN1C(=O)c2cccc3c(NC(=O)c4ccc5c(c4)OCCO5)ccc1c23	ADAM17 inh 9.5 (no result: MT1-MMP act inh) | ADAM10 counter inactive | ADAM17 confirm inactive
C=CC[C@H](CC(=O)N(CCO)Cc1ccccc1)C(=O)N[C@@H](COC(=O)[C@H](CC=C)CC(=O)OC(C)(C)C)Cc1c[nH]c2ccccc12	none
Cc1ccc(NC(=O)C2=CC(c3ccc(C)cc3)=NS(=O)(=O)N2C)cc1	none
O=C(/C=C/c1ccc(N2CCCCC2)c([N+](=O)[O-])c1)c1ccc(O)cc1	ADAM17 inh 9.4 | ADAM10 counter 26 | ADAM17 confirm 14
COc1cccc(C2C(C#N)=C(N)Oc3c2oc(CO)cc3=O)c1 (configuration not stated)	ADAM17 inh 14.2 | ADAM10 counter inactive | ADAM17 confirm 11.1
COc1cc(C)c2c(c1C=O)Oc1c(c(C)c(O)c3c1C(O)OC3=O)OC2=O (configuration not stated)	ADAM17 inh 39 | ADAM10 counter inactive | ADAM17 confirm inactive
CCc1noc(C)c1C(=O)OC(C)C(=O)Nc1ccc2c(c1)OCO2 (configuration not stated)	ADAM17 inh 8.8 | ADAM10 counter inactive | ADAM17 confirm 13
C[C@H](CO)N1C[C@H](C)[C@@H](CN(C)Cc2ccncc2)Oc2c(NC(=O)CCC(F)(F)F)cccc2C1=O	none
O=C1N2Cc3ccccc3C2CS(=O)(=O)N1CCc1ccccc1 (configuration not stated)	none (no result: MT1-MMP act inh)
Cc1ccc2c(c1)C1CS(=O)(=O)N(Cc3ccccc3)CN1C2 (configuration not stated)	none (no result: MT1-MMP act inh)
COc1ccc(/C=N/Nc2nc3ccccc3s2)cc1O	none
CCOc1ccc(NS(=O)(=O)c2cc(NC(=O)CCC(=O)c3cccs3)ccc2Cl)cc1	ADAM17 inh 9.1 | ADAM10 counter inactive | ADAM17 confirm 10.3
CCOC(=O)Cn1c(C(=O)OCC)cc2sccc21	ADAM17 inh 9.2 | ADAM10 counter inactive | ADAM17 confirm inactive
COc1ccc(OC)c(-c2cc(C3CCN(c4cc(Cl)nc(N)n4)CC3)[nH]n2)c1	none
O=C(CCCCCN1C(=O)c2ccccc2C1=O)Nc1ccccc1	none
O=C(CCc1c[nH]c2ccccc12)OCC(=O)c1ccccc1	none
CC1Cc2ccccc2N1C(=O)c1ccc(N2CCCCC2)c([N+](=O)[O-])c1 (configuration not stated)	none
C=CCCC1CN(Cc2ccc(OC)cc2)S(=O)(=O)c2c(F)cccc2O1 (configuration not stated)	none (no result: MT1-MMP act inh)
C=C(C)c1cccc(C(C)(C)NC(=O)N2CCCC2)c1	ADAM17 inh 9.1 | ADAM10 counter inactive | ADAM17 confirm inactive
